{
  "source": "paper PMC8214312",
  "about": "(Journal of medicinal chemistry, 2021)",
  "key": {"DPP-IV": {"system": "DPP-IV", "conditions": "read-out: IC50 DPP-IV; cited from earlier work"}, "FAP-positive U87 cells": {"system": "FAP-positive U87 cells", "assay": "Cellular uptake of [111In]QCP02 in U87 cells", "type": "cell-based, human", "conditions": "0.037 MBq, 30 min at 37 °C"}, "FAP-negative PC3 cells": {"system": "FAP-negative PC3 cells", "assay": "Cellular uptake of [111In]QCP02 in PC3 cells", "type": "cell-based, human", "conditions": "0.037 MBq, 30 min at 37 °C"}, "[1]": {"system": "FAP-positive U87 xenograft", "assay": "Ex vivo biodistribution of [111In]QCP02, U87 xenograft", "parameters": "species or system NOD/SCID mice", "summary_of_the_method": "(§1)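 Male NOD/SCID mice (6–8 weeks) carried subcutaneous xenografts of 1 million U87 cells (left upper flank) and PC3 cells (right upper flank) in HBSS, used at 100–300 mm3. Radioligand was given as 0.37 MBq in 200 μL saline (<10% ethanol) via the tail vein. Groups (n = 4) were killed by CO2 at 5 min, 30 min, 1, 3, 6, 10 and 28 h. Weighed tissues were gamma-counted, decay-corrected against a standard dilution of the dose, and expressed as %ID/g.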"}, "[2]": {"system": "FAP-negative PC3 xenograft", "assay": "Ex vivo biodistribution of [111In]QCP02, PC3 xenograft", "parameters": "species or system NOD/SCID mice", "summary_of_the_method": "as §1"}, "[3]": {"system": "U87 and PC3 tumor xenografts", "assay": "SPECT-CT imaging of [111In]QCP02 in tumor-bearing mice", "type": "in vivo, NOD/SCID mice"}, "[4]": {"system": "FAP-positive cell lines (U87, NCIH228, and SKMEL24)", "conditions": "inhibitor 10^-10 to 10^-4 M, then 25 nM QCP01 for 1 h at 37 °C"}, "FAP": {"system": "FAP", "conditions": "read-out: IC50 FAP; cited from earlier work"}, "[5]": {"system": "FAP-positive cell lines (NCIH2228, U87, and SKMEL24)", "assay": "In vitro fluorescence binding of QCP01 to FAP-positive cell lines", "type": "cell-based, human", "conditions": "1 h incubation, range 50-0.78 nM"}, "[6]": {"system": "FAP-negative cell lines (PC3, NCIH226, and HCT116)", "assay": "In vitro fluorescence binding of QCP01 to FAP-negative cell lines", "type": "cell-based, human", "conditions": "any of the concentrations tested (50-0.78 nM)"}, "[7]": {"system": "U87 and PC3 tumor xenografts", "assay": "NIRF imaging of QCP01 in tumor-bearing mice", "type": "in vivo, NOD/SCID mice"}, "[8]": {"conditions": "1 h post injection, 0.37 MBq via tail vein"}},
  "note": "“And” between values parts separate entries of the source, which are not always exact repeats. Identical values can stand only once.",
  "data": [
    {"smiles": "CC(C)[C@H](N)C(=O)N1CCC[C@H]1B(O)O", "note": "[Val-boroPro]", "values": [
      {"measurement": "IC50", "setting": "DPP-IV", "result": "0.022 ± 0.001", "unit": "µM"}
    ]},
    {"smiles": "N#C[C@@H]1CCCN1C(=O)CNC(=O)c1ccnc2ccc(OCCCNC(=O)CCC(C(=O)O)N3CCN(CC(=O)[O-])CCN(CC(=O)[O-])CCN(CC(=O)[O-])CC3)cc12.[111In+3]", "note": "(stereo partly drawn) [[^111In]QCP02, [^111In]2,2′,2″-(10-(1-Carboxy-4-((3-((4-((2-((S)-2-cyanopyrrolidin-1-yl)-2-oxoethyl)carbamoyl)quinolin-6-yl)oxy)propyl)amino)-4-oxobutyl)-1,4,7,10-tetraazacyclododecane-1,4,7-triyl)triacetate]", "values": [
      {"measurement": "binding of the incubated dose", "setting": "FAP-positive U87 cells", "result": "over 30%"},
      {"measurement": "binding of the incubated dose", "setting": "FAP-negative PC3 cells", "result": 0.01, "unit": "%"},
      {"measurement": "uptake in U87 tumor", "setting": "[1]; 5 min post injection", "result": "over 10 % ID/g"},
      {"measurement": "uptake in U87 tumor (peak)", "setting": "[1]; 30 min post injection", "result": "18.2 % ID/g and 18.16 ± 11.67 % ID/g"},
      {"measurement": "uptake in U87 xenograft", "setting": "[1]; [8]", "result": "16.09 ± 4.17", "unit": "% ID/g"},
      {"measurement": "uptake in U87 xenografts, blocked", "setting": "[1]; 6 h post injection, co-injection of non-radioactive QCP02 (50 μg per mouse)", "result": "0.55 ± 0.23", "unit": "% ID/g"},
      {"measurement": "uptake in U87 xenograft relative to PC3 xenograft", "setting": "[1]; all time points", "result": "3–4 fold"},
      {"measurement": "time by which washout of radiotracer in U87 tumors was observed", "setting": "[1]; post injection", "result": "≤ 28", "unit": "h"},
      {"measurement": "uptake in PC3 xenograft", "setting": "[2]; [8]", "result": "4.12 ± 0.36", "unit": "% ID/g"},
      {"measurement": "uptake in PC3 tumor", "setting": "[2]; all time points", "result": "less than 5 % ID/g"},
      {"measurement": "retention of uptake in U87 xenografts on SPECT-CT", "setting": "[3]; 7.4 MBq via tail vein, uptake seen as early as 1 h post injection", "result": "up to 10 h"},
      {"measurement": "uptake in PC3 xenografts on SPECT-CT", "setting": "[3]; all imaging time points (1, 3, 6, 10, 28 h)", "result": "low uptake"}
    ]},
    {"smiles": "N[C@@H](CC(=O)N1CCn2c(nnc2C(F)(F)F)C1)Cc1cc(F)c(F)cc1F", "note": "[sitagliptin]", "values": [
      {"measurement": "effect of pretreatment on QCP01 binding (fluorescence signal)", "setting": "[4]", "result": "not inhibited"},
      {"measurement": "IC50", "setting": "FAP", "result": "> 100", "unit": "µM"}
    ]},
    {"smiles": "CC1(C)C(/C=C/C2=C(Oc3ccc(S(=O)(=O)O)cc3)C(=C/C=C3/N(CCCCS(=O)(=O)O)c4ccc(S(=O)(=O)O)cc4C3(C)C)/CCC2)=[N+](CCCCCC(=O)NCCCOc2ccc3nccc(C(=O)NCC(=O)N4CCC[C@H]4C#N)c3c2)c2ccc(S(=O)(=O)[O-])cc21", "note": "[QCP01]", "values": [
      {"measurement": "concentration at which binding was saturated", "setting": "[5]", "result": 50, "unit": "nM"},
      {"measurement": "lowest concentration at which QCP01 binding was observed", "setting": "[5]", "result": 1.56, "unit": "nM"},
      {"measurement": "binding in FAP-negative cell lines", "setting": "[6]", "result": "no specific binding"},
      {"measurement": "NIRF uptake in normal tissues", "setting": "[7]; 5 nmol QCP01 via tail vein, 30 min after injection", "result": "mild degree (moderate in the kidney)"},
      {"measurement": "NIRF uptake in PC3 tumors", "setting": "[7]; 5 nmol QCP01 via tail vein, 30 min until 5 h, washout at 24 h", "result": "mild uptake"},
      {"measurement": "NIRF uptake in U87 xenografts over time", "setting": "[7]; 5 nmol QCP01 via tail vein, imaging 0.5-48 h", "result": "persisted up to 5 h after injection, with washout after 24 h"},
      {"measurement": "ex vivo NIRF uptake of excised U87 tumor versus PC3 tumor", "setting": "[7]; 5, 24, and 48 h after injection", "result": "higher QCP01 uptake than the PC3 tumor"}
    ]}
  ]
}
